No end group written: not given here.
What was measured:
E. coli = test: Viable count analysis; type: cell-based, Escherichia coli; conditions: GGL27 1 µM, 1 hour at 37°C, normal human citrated plasma; Fig. 3h
Outline: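 Mid-exponential E. coli grown in Todd-Hewitt broth and washed. 2 x 10^8 cfu/ml incubated 60 min at 37°C with test peptide in 100% human citrated plasma, or in plasma pretreated 3 h with IdeS (0.2 µg/µl) to remove IgG. Serial dilutions plated on TH agar overnight at 37°C; cfu counted and expressed as % survival, mean ± SD.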

bacteria = conditions: buffer with physiological salt content or plasma; ref [7]; cited from earlier work
[1] = tested on: intrinsic pathway of coagulation; test: aPTT clotting assay in crocodile plasma; type: biochemical, crocodile (Crocodylus siamensis); conditions: peptide 50 µM in citrated crocodile plasma; n=3; Fig. 4b; words
[2] = tested on: intrinsic pathway of coagulation; test: aPTT clotting assay in turkey plasma; type: biochemical; conditions: peptide 50 µM in citrated turkey plasma; n=3; Fig. 4c; words

GGLIKTKRKRKKQRVKIAYEEIFVKNM [GGL27]
killing of E. coli (E. coli): ~100%

LL-37: antibacterial peptide (LLGDFFRKSKEKIGKEFKRIVQRIKDFLRNLVPRTES; Antibacterial peptide LL-37; UniProt P49913 134-170, looked up)
killing activity in physiological salt or plasma (bacteria): lose their killing activity

RGIIKIKRKRKKQPEKMVRDEIIIERI [American alligator]
aPTT clotting time [1]: clotting times were prolonged

RRLIRIKKKKKQSLKTVGEEIIRGRIQ [Common turkey]
aPTT clotting time [2]: shortened clotting time

— article PMC5955456 (Virulence, 2018)
